Measured values published in ChEMBL document CHEMBL2169842, “Structure-activity relationship in the antitumor activity of 6-, 8- or 6,8-substituted 3-benzylamino-β-carboline derivatives” (Bioorg Med Chem Lett, 2012).
Activity calls are given as the source filed them. No cut-off for these calls is given here.

What was measured:
[1] = Cytotoxicity against human HeLaS3 cells after 24 to 72 hrs by MTT assay; assay type: functional, cell-based; conditions: HeLa S3
Summary of the method: (§1)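 MTT assay. IC50 taken as the drug concentration giving 50% inhibition of cell growth. Values are mean ± S.D. of four independent experiments, each run in triplicate.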

[2] = Cytotoxicity against mouse Sarcoma 180 cells after 24 to 72 hrs by MTT assay; assay type: functional, cell-based; summary of the method: as §1
HEK-293T = experiment: Cytotoxicity against human 293T cells after 24 to 72 hrs by MTT assay; assay type: cell-based; summary of the method: as §1
[3] = Cell cycle arrest in human HeLaS3 cells assessed as accumulation at G2/M phase after 48 hrs using propidium iodide staining by flow cytometry (reference value: 16.21%); assay type: functional, cell-based; conditions: HeLa S3
Summary of the method: (§2)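 HeLa S-3 cells incubated without (control) or with compound for 9, 24 or 48 h, then fixed and stained with propidium iodide. DNA content read by flow cytometry. Populations given as percent in sub-G1, G1, S and G2/M phases.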

[4] = Cell cycle arrest in human HeLaS3 cells assessed as accumulation at G2/M phase after 24 hrs using propidium iodide staining by flow cytometry (reference value: 16.21%); assay type: functional, cell-based; conditions: HeLa S3; summary of the method: as §2
[5] = Cell cycle arrest in human HeLaS3 cells assessed as accumulation at G2/M phase after 9 hrs using propidium iodide staining by flow cytometry (reference value: 16.21%); assay type: functional, cell-based; conditions: HeLa S3; summary of the method: as §2
[6] = Cell cycle arrest in human HeLaS3 cells assessed as accumulation at S phase after 48 hrs using propidium iodide staining by flow cytometry (reference value: 6.36%); assay type: functional, cell-based; conditions: HeLa S3
[7] = Cell cycle arrest in human HeLaS3 cells assessed as accumulation at S phase after 24 hrs using propidium iodide staining by flow cytometry (reference value: 6.36%); assay type: functional, cell-based; conditions: HeLa S3
[8] = Cell cycle arrest in human HeLaS3 cells assessed as accumulation at S phase after 9 hrs using propidium iodide staining by flow cytometry (reference value: 6.36%); assay type: functional, cell-based; conditions: HeLa S3
[9] = Cell cycle arrest in human HeLaS3 cells assessed as accumulation at G1 phase after 48 hrs using propidium iodide staining by flow cytometry (reference value: 75.29%); assay type: functional, cell-based; conditions: HeLa S3; summary of the method: as §2
[10] = Cell cycle arrest in human HeLaS3 cells assessed as accumulation at G1 phase after 24 hrs using propidium iodide staining by flow cytometry (reference value: 75.29%); assay type: functional, cell-based; conditions: HeLa S3; summary of the method: as §2
[11] = Cell cycle arrest in human HeLaS3 cells assessed as accumulation at G1 phase after 9 hrs using propidium iodide staining by flow cytometry (reference value: 75.29%); assay type: functional, cell-based; conditions: HeLa S3; summary of the method: as §2
[12] = Cell cycle arrest in human HeLaS3 cells assessed as accumulation at sub-G1 phase after 48 hrs using propidium iodide staining by flow cytometry (reference value: 2.41%); assay type: functional, cell-based; conditions: HeLa S3; summary of the method: as §2
[13] = Cell cycle arrest in human HeLaS3 cells assessed as accumulation at sub-G1 phase after 24 hrs using propidium iodide staining by flow cytometry (reference value: 2.41%); assay type: functional, cell-based; conditions: HeLa S3; summary of the method: as §2
[14] = Cell cycle arrest in human HeLaS3 cells assessed as accumulation at sub-G1 phase after 9 hrs using propidium iodide staining by flow cytometry (reference value: 2.41%); assay type: functional, cell-based; conditions: HeLa S3; summary of the method: as §2
HeLa S3 [15] = experiment: Induction of apoptosis in human HeLaS3 cells assessed as DNA fragmentation after 48 hrs agarose-gel electrophoresis; assay type: functional, cell-based
Summary of the method: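 HeLa S-3 cells treated with compound for 48 h. Genomic DNA extracted and run on a 2% agarose gel beside a 100 bp ladder marker to detect DNA fragmentation.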

HeLa S3 [16] = experiment: Induction of apoptosis in human HeLaS3 cells assessed as formation of chromatin condensation and fragmented nuclei after 48 hrs by Hoechst 33342 staining; assay type: functional, cell-based
Summary of the method: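 HeLa S-3 cells treated with compound for 48 h, then stained with Hoechst 33342. Nuclear chromatin examined by fluorescence microscopy for condensation and fragmented nuclei, with untreated cells as comparison.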

`Nc1ccc2[nH]c3cnc(NCc4ccccc4)cc3c2c1` gave an IC50 [1] of 11 µM.
`O=C(Nc1cc(Cl)cc2c1[nH]c1cnc(NCc3ccccc3)cc12)c1cccnc1` showed an IC50 [2] of 8300 nM, an IC50 (HEK-293T) of 10 µM and an IC50 [1] of 15 µM.
Work on `Clc1cc(NCc2ccccn2)c2[nH]c3cnc(NCc4ccccc4)cc3c2c1` yielded an IC50 [2] of 1000 nM, an IC50 (HEK-293T) of 1.1 µM and an IC50 [1] of 1.5 µM.
`CCCCC(=O)Nc1cc(Cl)cc2c1[nH]c1cnc(NCc3ccccc3)cc12` showed an IC50 [2] of 530 nM, an IC50 (HEK-293T) of 0.5 µM and an IC50 [1] of 0.99 µM.
For `Clc1ccc2[nH]c3cnc(NCc4ccccc4)cc3c2c1`, the Activity [3] was 49%, the Activity [4] was 69.5% and the Activity [5] was 46.9%. The Activity [6] was 11.3%, the Activity [7] was 7.74% and the Activity [8] was 10.9%. For the same compound, the Activity [9] was 18.2%, the Activity [10] was 8.2% and the Activity [11] was 33%. The Activity [12] was 21.4%, the Activity [13] was 14.6% and the Activity [14] was 9.14%. For the same compound, the Activity (HeLa S3 [15]) was “Active”, the Activity (HeLa S3 [16]) was “Active” and the IC50 [2] was 1800 nM. The IC50 [1] was 2.8 µM.
`Clc1ccc2[nH]c3cnc(NCc4cccc(Oc5ccccc5)c4)cc3c2c1` showed an IC50 [2] of 1360 nM and an IC50 [1] of 1.8 µM.
With `CC(=O)Nc1cc(Cl)cc2c1[nH]c1cnc(NCc3ccccc3)cc12` the IC50 [2] was 16200 nM, the IC50 (HEK-293T) was 15 µM and the IC50 [1] was 21 µM.
`c1ccc(CNc2cc3c(cn2)[nH]c2ccccc23)cc1` showed an Activity [3] of 52.8%, an Activity [4] of 67.7% and an Activity [5] of 57%. It also gave an Activity [6] of 16.2%, an Activity [7] of 9.18% and an Activity [8] of 14.3%. The Activity [9] was 12.2%, the Activity [10] was 6.93% and the Activity [11] was 22.6%. The Activity [12] was 18.8%, the Activity [13] was 16.2% and the Activity [14] was 6.08%. The Activity (HeLa S3 [15]) was “Active”, the Activity (HeLa S3 [16]) was “Active” and the IC50 [2] was 440 nM. It also gave an IC50 [1] of 0.11 µM.
`O=C(Nc1cc(Cl)cc2c1[nH]c1cnc(NCc3ccccc3)cc12)c1ccccn1` showed an IC50 [2] of 1900 nM, an IC50 (HEK-293T) of 4 µM and an IC50 [1] of 3.7 µM.
Compound `CNc1cccc2c1[nH]c1cnc(NCc3cccc(Oc4ccccc4)c3)cc12` has an IC50 [1] of 0.032 µM.
Compound `Clc1cc(NCc2ccccc2)c2[nH]c3cnc(NCc4ccccc4)cc3c2c1` has an IC50 [2] of 2600 nM, an IC50 (HEK-293T) of 3.8 µM and an IC50 [1] of 4.2 µM.
`CCCCC(=O)Nc1cc(Cl)cc2c1[nH]c1cnc(N)cc12` gave an IC50 [2] of 18100 nM and an IC50 [1] of 27 µM.
`O=C(Nc1cc(Cl)cc2c1[nH]c1cnc(NCc3ccccc3)cc12)C(F)(F)C(F)(F)F` showed an IC50 [2] of 6100 nM and an IC50 [1] of 9.2 µM.
In the case of `O=C(Nc1cc(Cl)cc2c1[nH]c1cnc(NCc3ccccc3)cc12)c1ccncc1`, the IC50 [2] is reported as 7900 nM, the IC50 (HEK-293T) is reported as 8 µM and the IC50 [1] is reported as 13 µM.
`CC(C)C(=O)Nc1cc(Cl)cc2c1[nH]c1cnc(NCc3ccccc3)cc12` showed an IC50 [2] of 8000 nM, an IC50 (HEK-293T) of 8 µM and an IC50 [1] of 9 µM.
Compound `CC(C)(C)C(=O)Nc1ccc2[nH]c3cnc(NCc4ccccc4)cc3c2c1` has an IC50 [1] of 14 µM.
Compound `CNc1cccc2c1[nH]c1cnc(NCc3ccccc3)cc12` has an IC50 [2] of 24 nM and an IC50 [1] of 0.046 µM.
Work on `O=C(Nc1ccc2[nH]c3cnc(NCc4ccccc4)cc3c2c1)c1ccccc1` yielded an IC50 [1] of 10 µM.
With `CCCCCC(=O)Nc1cc(Cl)cc2c1[nH]c1cnc(NCc3ccccc3)cc12` the IC50 [2] was 920 nM, the IC50 (HEK-293T) was 1.4 µM and the IC50 [1] was 2.13 µM.
For `O=C(Nc1cc(Cl)cc2c1[nH]c1cnc(NCc3ccccc3)cc12)c1ccccc1`, the Activity [3] was 55.3%, the Activity [4] was 40.1% and the Activity [5] was 49.1%. The Activity [6] was 11.1%, the Activity [7] was 12.7% and the Activity [8] was 10.4%. The Activity [9] was 11.7%, the Activity [10] was 32.4% and the Activity [11] was 33.9%. The Activity [12] was 22%, the Activity [13] was 14.8% and the Activity [14] was 6.59%. The Activity (HeLa S3 [15]) was “Active”, the Activity (HeLa S3 [16]) was “Active” and the IC50 [2] was 2800 nM. For the same compound, the IC50 (HEK-293T) was 4.8 µM and the IC50 [1] was 4.6 µM.
With `CCS(=O)(=O)Nc1cc(Cl)cc2c1[nH]c1cnc(NCc3ccccc3)cc12` the IC50 [1] was 4.84 µM.
In the case of `CCCCNc1cc(Cl)cc2c1[nH]c1cnc(NCc3ccccc3)cc12`, the IC50 [2] is reported as 1600 nM, the IC50 (HEK-293T) is reported as 2.1 µM and the IC50 [1] is reported as 2.6 µM.
Work on `c1ccc(CNc2ccc3[nH]c4cnc(NCc5ccccc5)cc4c3c2)cc1` yielded an IC50 [1] of 21 µM.
`Nc1cc2c(cn1)[nH]c1c(NC(=O)c3ccccc3)cccc12` gave an IC50 [2] of 98000 nM and an IC50 [1] of 118 µM.
`CNc1ccc2[nH]c3cnc(NCc4ccccc4)cc3c2c1` showed an IC50 [1] of 10 µM.
With `CNc1cc(Cl)cc2c1[nH]c1cnc(NCc3ccccc3)cc12` the IC50 [2] was 250 nM, the IC50 (HEK-293T) was 0.35 µM and the IC50 [1] was 0.2 µM.
